# Data reported in PubChem BioAssay AID1027 (Sanford-Burnham Center for Chemical Genomics, 2008).
# Out of some 200,000 compounds screened, fewer than 10 were called active. A selection follows. Values without a mark were called inactive.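 Rule for the calls: active = luciferase activation factor, scaled between plate controls, of at least 2 with compound at 10 µM; inactive = the rest.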
# Target: Luciferin 4-monooxygenase (Photinus pyralis) (UniProt P08659)
# Test: FLuc activators, initial screening, artefact control for FLuc-dependent activation tests, biochemical, ATPlite luminescence (AID 1027)
# Conditions: ATPlite luciferase biochemical, 10 min, at 10 µM, active compounds read high, 0 = ATP-free wells, 1 = DMSO control
# Summary of the method: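 System: Luciferase/luciferin detection reagent, cell-free biochemical luciferase assay | Medium: PBS buffer for ATP | Dosing: Test compounds dosed from 2 mM stocks in 100% DMSO | Timing: 10 min at ambient temperature | Signal: Luminescence measurement of luciferase light output | Evaluation: Luciferase activation, seen as luminescence increase over controls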
# Luciferin 4-monooxygenase (Photinus pyralis), sequence (P08659 whole entry, looked up): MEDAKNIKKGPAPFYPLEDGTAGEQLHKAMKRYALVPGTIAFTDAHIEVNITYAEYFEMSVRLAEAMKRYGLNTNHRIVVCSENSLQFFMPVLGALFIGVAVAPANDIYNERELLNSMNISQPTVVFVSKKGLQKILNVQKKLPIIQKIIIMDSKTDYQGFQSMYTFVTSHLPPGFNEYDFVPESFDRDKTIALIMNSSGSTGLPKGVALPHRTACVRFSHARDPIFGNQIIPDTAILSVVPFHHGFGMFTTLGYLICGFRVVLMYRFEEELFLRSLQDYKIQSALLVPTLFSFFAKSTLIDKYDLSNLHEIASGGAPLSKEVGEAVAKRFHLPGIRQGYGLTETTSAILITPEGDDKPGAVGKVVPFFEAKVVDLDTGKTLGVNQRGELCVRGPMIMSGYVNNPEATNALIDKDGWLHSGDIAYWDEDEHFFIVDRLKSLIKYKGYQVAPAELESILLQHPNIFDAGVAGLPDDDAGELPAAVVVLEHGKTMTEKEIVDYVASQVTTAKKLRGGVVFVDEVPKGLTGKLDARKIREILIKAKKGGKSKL
row,Structure (SMILES),activation factor
1,CCn1c(-c2ccncc2)n[nH]c1=S,1
2,O=C(COC(=O)c1cccc(Br)c1)Nc1cccc2c1C(=O)c1ccccc1C2=O,1
3,O=c1[nH]n2c(-c3ccccc3)nc(O)c2c2ccccc12,1
4,N/C(Cc1ccc([N+](=O)[O-])cc1)=N\OC(=O)C1CCCCC1,1
5,Cc1c(-c2cccc(Cl)c2)nc2ccccc2c1C(=O)OCC(=O)N(C)C1CCS(=O)(=O)C1 (configuration not stated),1
6,COCCCNCCOCCOc1ccc(Cl)cc1Br,1
7,CC(=O)Nc1ccc(SCC(=O)Nc2ccccc2Oc2ccccc2)cc1,1
8,Cc1cc(Oc2ccc(Cl)cc2)nc(SCC(=O)c2ccccc2)n1,1
9,C/C(=N\Nc1ccc([N+](=O)[O-])cc1)c1ccc(-n2nncc2C(C)(C)C)cc1,1
10,Cc1cccc(C)c1NC(=O)CNC(=O)Cc1ccc(Br)cc1,1.1
11,Cc1ccc(C(=O)C(=S)N2CCOCC2)cc1,1.1
12,Cc1ccc(N(CCC(=O)O)S(=O)(=O)c2cccc(C(F)(F)F)c2)cc1,1
13,Cc1ccc(NN=Nc2nc3c([nH]2)c(=O)n(C)c(=O)n3C)cc1,1
14,O=C(N/N=C/c1ccc(Cl)cc1)c1nc2ccc([N+](=O)[O-])cc2c(=O)[nH]1,1
15,CC(=O)Nc1ccc(NC(=O)CSc2nnc(COc3ccccc3C)n2CC2CCCO2)cc1 (configuration not stated),1
16,Fc1cc(Br)ccc1NC(=S)Nc1cccnc1,1.1
17,O=c1cc(CN2CCN(S(=O)(=O)/C=C/c3ccccc3)CC2)c2ccc(O)cc2o1,1
18,CC1(C)CN(c2ccc(-c3ccnc4ncnn34)cc2)C1=O,1
19,CN(C)CCOc1ccc(Cl)cc1C(C)(C)C,1.1
20,CCNC(=S)N1CCN(c2ncccn2)CC1,1
21,CCc1nnc(NS(=O)(=O)c2ccc(NC(=S)NC(=O)/C=C/c3cccs3)cc2)s1,1

row,Structure (SMILES),activation factor
1,COC(=O)C[n+]1cccc2ccccc21,1
2,Cc1cccc(N2CCN(C(=O)c3cccc(S(=O)(=O)N4CCc5ccccc5C4)c3)CC2C)c1 (configuration not stated),1.1
3,CC(=O)NC(Cc1ccc(F)c(F)c1)C(=O)NC1CCN(C(=O)c2ccc(C)cc2)CC1 (configuration not stated),1.1
4,CCCCN(CC)C(=O)c1ccccc1Oc1ccccc1,1
5,Cc1ccccc1C1CC(c2cccs2)=NN1S(C)(=O)=O (configuration not stated),1.1
6,CCn1nc(C)cc1C(=O)N1CCCC(C(=O)c2cccc(OC)c2)C1 (configuration not stated),0.9
7,C=C(C)c1cccc(C(C)(C)NC(=O)NCCN(CC)CC)c1,1
8,Clc1ccc(-c2csc(-c3ccncc3)n2)cc1,0.9
9,COCCNC(=S)Nc1cc(S(=O)(=O)N2CCOCC2)ccc1N1CCCCC1,1
10,CC(C)OCCCNC(=O)c1ccc(C2SCC(=O)N2Cc2ccco2)cc1 (configuration not stated),1
11,COc1cccc(-n2c(=S)[nH]c3c(oc4ccccc43)c2=O)c1,1
12,CCc1cc(CNC(=O)CC2C(=O)NCCN2CC2CCCCC2)on1 (configuration not stated),1.1
13,CCCCOC(=O)c1ccc(NC(c2ccc(C)cc2)P(=O)(OC)OC)cc1 (configuration not stated),1
14,CC1=C(C(=O)Nc2cc(C)ccn2)C(c2cnn(C)c2)C2=C(CC(c3ccccc3)CC2=O)N1 (configuration not stated),1.1
15,COc1cc(NC(=O)CSc2nnc3ccc(-c4ccncc4)nn23)cc(OC)c1,1
16,COc1ccc(CN2CCNC(=O)C2CC(=O)N(C)Cc2ccccn2)cc1OC (configuration not stated),1
17,Cc1cc(C(=O)N/N=C\C(Br)=C\c2ccccc2)c(C)o1,0.8
18,O=C(Cn1nnc2ccccc2c1=O)NCc1ccc(Cl)cc1,1
19,O=C1CCCN1CCCNC(=S)Nc1ccc(F)c(Cl)c1,1
20,Cc1c(CN2CCCC(C(=O)c3cccc(Cl)c3)C2)c(=O)n(-c2ccccc2)n1C (configuration not stated),1
21,Cc1ccc(-c2csc(NC(=O)Cn3[nH]c(=O)c4ccccc4c3=O)n2)cc1,1

row,Structure (SMILES),activation factor
1,CC[n+]1c(C)n(-c2ccccc2)c2ccc(NC(C)=O)cc21,1
2,O=S(=O)(c1ccccc1)c1nc(-c2ccccc2F)oc1NCc1cccnc1,1.1
3,C/C(=N\NC(=S)NCc1ccccc1)c1ccc(Cl)cc1,1
4,CCCc1cc(-c2nc(-c3ccc(C)cc3)cs2)ccn1,1
5,CSCC[C@H](NC(=O)OC(C)(C)C)C(=O)N/N=C/c1cc2ccc(C)cc2nc1Cl,1.1
6,CCOC(=O)c1[nH]c2c(c1-c1ccccc1)C(=O)CC(c1ccc(Cl)cc1)C2 (configuration not stated),1
7,Cc1ccc(-n2ncc3c(=O)n(-c4ccc(C)c(C)c4)c(-c4ccco4)nc32)cc1,1
8,COc1cc(NC(=O)COC(=O)CSc2ccc3ccccc3c2)c(C)cc1[N+](=O)[O-],1.1
9,CNC(=O)c1[nH]cnc1C(=O)N[C@@H](CC(C)C)C(=O)OCc1ccccc1,1.1
10,CCN(CCCNC(=O)CCn1c(=O)[nH]c2ccsc2c1=O)c1ccccc1,1
11,CCc1ccc(C2C(C#N)=C(N)N(N(C)C)C3=C2C(=O)CCC3)s1 (configuration not stated),1
12,O=C(CCCNS(=O)(=O)c1cccc2nsnc12)NCCN1CCN(c2ccccc2F)CC1,1.1
13,Cc1ccc(NC(=O)CSc2nc(CSc3ccc(C)cc3)cc(=O)[nH]2)cc1,0.9
14,Cc1cccc(N2CCN(C(=O)c3cnn4c(C(F)F)cc(-c5ccccc5)nc34)CC2)c1C,1
15,Cc1ccc(NC(=O)CN2CCCCC2)c2c1CC(C)(C)O2,1
16,CC[C@H](C)[C@@H](C(=O)N1CCNCC1)n1cc([C@@H](N)Cc2ccc(O)cc2)nn1,1.1
17,CCN(CC)CCNc1nc(-c2ccc(OC(F)F)cc2)c(C)s1,1
18,CNC(=O)/C(C#N)=C/c1c(F)cccc1Cl,1
19,Clc1ccc(-c2cc(C3CCNCC3)[nH]n2)c(Cl)c1,1
20,COc1ccc(C2=NN(c3nc4ccccc4s3)C(=O)C2)cc1,0.4
